Published values gathered from unrelated publications.
Lines come from different studies, so protocols differ.
Observed: cell growth or viability

O=c1c2ccccc2nc(S)n1-c1ccccc1 — viability (HCT-116; LDH; 200 µg/mL; 24 h): 73.5%
COc1c2ccoc2cc2oc(=O)ccc12 — IC50 (HCT-116; WST-1; 48 h): 29000 nM
Cc1cc(N(CCOS(C)(=O)=O)CCOS(C)(=O)=O)ccc1C=O — IC50 (SN12K1): 0.79 µg/mL
CC[C@@]1(OC(=O)[C@@H]2CCCN2)C(=O)OCc2c1cc1n(c2=O)Cc2cc3cc4c(cc3nc2-1)OCO4 — IC50 (HCT-116; MTT): 125 nM
Cc1cccc2[nH]cc(CNCC3(N4CCCC4)COC3)c12 — viability (U-87 MG; 30 µM; 48 h): 52.5%
Cc1c(Cc2cccc(N(C)S(=O)(=O)CCCNCCCC(=O)N3CCN(c4ccc(Nc5c(C(N)=O)cnc6ccc(-c7cnc8ccccc8c7)cc56)cc4C(F)(F)F)CC3)c2)c(=O)oc2cc(OC(=O)N(C)C)ccc12 — GI50 (HCT-116; CCK-8): 5470 nM
CC[C@@]1(OC(=O)CN)C(=O)OCc2c1cc1n(c2=O)Cc2cc3cc4c(cc3nc2-1)OCO4 — IC50 (HCT-116; MTT): 25 nM
COc1cc2c(c3c1C(=O)C[C@@H](c1ccccc1)O3)[C@H]1[C@@H](O2)OC(C)(C)[C@@H]1OC(C)=O — IC50 (Raji; MTS; 48 h): > 10000 nM
CC[C@@]1(OC(=O)[C@H](C)N)C(=O)OCc2c1cc1n(c2=O)Cc2cc3cc4c(cc3nc2-1)OCO4 — IC50 (HCT-116; MTT): 80 nM
Cc1cccc(-n2ncc(Cl)c(Cl)c2=O)c1 — IC50 (PC-9; resazurin; 96 h): 650 nM
Cc1ccc2c(CNCC3(N4CCCC4)COC3)c[nH]c2c1 — viability (U-87 MG; 30 µM; 48 h): 27.6%
CC[C@@]1(OC(=O)[C@@H](N)Cc2ccccc2)C(=O)OCc2c1cc1n(c2=O)Cc2cc3cc4c(cc3nc2-1)OCO4 — IC50 (HCT-116; MTT): 38 nM
CC1=C(O)C(=O)C=C2C1=CC=C1[C@@]2(C)CC[C@@]2(C)[C@@H]3C[C@](C)(C(=O)OCCCn4cc(C=O)c5ccccc54)CC[C@]3(C)CC[C@]12C — IC50 (AGS; MTT; 48 h): 320 nM
